Data reported in ChEMBL document CHEMBL1938303, “Novel biologically active nitro and amino substituted benzimidazo[1,2-a]quinolines” (Bioorg Med Chem, 2011).
The source made the active and inactive calls. The calls are words filed in the database; no cut-off is given here.

What was measured:
HCT-116 [1] = experiment: Cell cycle arrest in human HCT116 cells assessed as accumulation at Sub G0/G1 phase at 5 uM after 24 hrs by flow cytometric analysis (reference value: 3 %); type: functional
HCT-116 [2] = experiment: Cell cycle arrest in human HCT116 cells assessed as accumulation at Sub G0/G1 phase at 5 uM after 48 hrs by flow cytometric analysis (reference value: 1 %); type: functional
HCT-116 [3] = experiment: Cell cycle arrest in human HCT116 cells assessed as accumulation at G0/G1 phase at 5 uM after 24 hrs by flow cytometric analysis (reference value: 40 %); type: functional
NCI-H460 [4] = experiment: Antitumor activity against human H460 cells assessed as growth inhibition after 72 hrs by MTT assay; type: functional, cell-based
Summary of the method: (§1)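 MCF-7, SW 620, HCT 116 and H 460 were grown as monolayers in DMEM, and MOLT-4 in suspension in RPMI, all with 10% FBS, 2 mM L-glutamine and penicillin/streptomycin at 37 °C in 5% CO2. Cells were seeded at 1×10^4 to 3×10^4 cells/mL on day 0. Compounds were added in ten-fold dilutions (10^-8 to 10^-4 M) for 72 h, then read by MTT at 570 nm. IC50 came from linear regression of percentage growth. Quadruplicate, at least two experiments.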

HCT-116 [5] = experiment: Cell cycle arrest in human HCT116 cells assessed as accumulation at S phase at 5 uM after 48 hrs by flow cytometric analysis (reference value: 35 %); type: functional
HCT-116 [6] = experiment: Antitumor activity against human HCT116 cells assessed as growth inhibition after 72 hrs by MTT assay; type: functional, cell-based; summary of the method: as §1
HCT-116 [7] = experiment: Cell cycle arrest in human HCT116 cells assessed as accumulation at S phase at 5 uM after 24 hrs by flow cytometric analysis (reference value: 39 %); type: functional
HCT-116 [8] = experiment: Cell cycle arrest in human HCT116 cells assessed as accumulation at G0/G1 phase at 5 uM after 48 hrs by flow cytometric analysis (reference value: 40 %); type: functional
HCT-116 [9] = experiment: Cell cycle arrest in human HCT116 cells assessed as accumulation at G2/M phase at 5 uM after 48 hrs by flow cytometric analysis (reference value: 25 %); type: functional
SW-620 = experiment: Antitumor activity against human SW620 cells assessed as growth inhibition after 72 hrs by MTT assay; type: functional, cell-based; summary of the method: as §1
MOLT-4 = experiment: Antitumor activity against human MOLT4 cells assessed as growth inhibition after 72 hrs by MTT assay; type: functional, cell-based; summary of the method: as §1
HCT-116 [10] = experiment: Cell cycle arrest in human HCT116 cells assessed as accumulation at G2/M phase at 5 uM after 24 hrs by flow cytometric analysis (reference value: 21 %); type: functional
[11] = Aqueous solubility of the compound; type: physicochemical; conditions: buffer
Nucleic Acid [12] = experiment: Binding affinity to calf thymus DNA assessed as change in melting temperature at compound to DNA molar ratio of 0.1 at pH 7 by thermal denaturation assay; type: nucleic-acid assay; conditions: Bos taurus
Summary of the method: (§2)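 Absorbance of ct-DNA alone or with compound at 260 nm was recorded against temperature in sodium cacodylate buffer (I = 0.05 mol dm⁻³, pH 7.0). r = [compound]/[polynucleotide]. Ligand absorbance was subtracted and curves were normalised. Tm was the transition midpoint, taken from the first-derivative maximum or by tangent method. ΔTm = Tm(complex) − Tm(free DNA), averaged over at least two runs, ±0.5 °C.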

Nucleic Acid [13] = experiment: Binding affinity to calf thymus DNA assessed as change in melting temperature at compound to DNA molar ratio of 0.3 at pH 7 by thermal denaturation assay; type: nucleic-acid assay; conditions: Bos taurus; summary of the method: as §2
Nucleic Acid [14] = experiment: Binding affinity to calf thymus DNA assessed as binding constant at pH 7 by UV-visible spectrophotometry; type: nucleic-acid assay; conditions: Bos taurus
Summary of the method: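 Sonicated, filtered ct-DNA was quantified as phosphate. It was added in portions to the compound solution in sodium cacodylate buffer (I = 0.05 mol dm⁻³, pH 7.0), and absorbance changes were followed. Ks came from non-linear least-squares fitting to the Scatchard equation, with Ks recalculated for a fixed n of 0.2.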

Nucleic Acid [15] = experiment: Binding affinity to calf thymus DNA assessed as binding constant at pH 7 by fluorescence quenching assay; type: nucleic-acid assay; conditions: Bos taurus
Summary of the method: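 Calf thymus DNA in sodium cacodylate buffer (I = 0.05 mol dm⁻³, pH 7.0) was sonicated and filtered, with concentration taken as phosphate. Portions of DNA were added to the buffered compound, keeping absorbance below 0.05 at the excitation wavelength and DMSO below 1%. Emission was recorded from 350 to 600 nm. Ks came from non-linear Scatchard fitting, recalculated at fixed n = 0.2.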

Nucleic Acid [16] = experiment: Binding affinity to calf thymus DNA by CD-Spectroscopy; type: nucleic-acid assay; conditions: Bos taurus
Nucleic Acid [17] = experiment: Binding affinity to calf thymus DNA assessed as change in melting temperature at compound to DNA molar ratio of 0.2 at pH 7 by thermal denaturation assay; type: nucleic-acid assay; conditions: Bos taurus; summary of the method: as §2
MCF7 = experiment: Antitumor activity against human MCF7 cells assessed as growth inhibition after 72 hrs by MTT assay; type: functional, cell-based; conditions: MCF7, 72 h; summary of the method: as §1
[18] = Drug uptake in human H460 cell nucleus at 100 uM after 2 hrs by fluorescence microscopy; type: ADME, cell-based; conditions: h460, 2 h
Summary of the method: (§3)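 H 460 cells were grown on cover slips (100,000 cells/well) in DMEM at 37 °C for 24 h. They were then exposed to 100 µM compound for 120 min, rinsed twice with PBS, and examined immediately for intrinsic compound fluorescence under a fluorescence microscope.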

[19] = Drug uptake in human H460 cell cytoplasm at 100 uM after 2 hrs by fluorescence microscopy; type: ADME, cell-based; conditions: h460, 2 h; summary of the method: as §3
[20] = Drug uptake in human H460 cell cytoplasm at 100 uM after 24 hrs by fluorescence microscopy; type: ADME, cell-based; conditions: h460, 24 h
NCI-H460 [21] = experiment: Drug uptake in human H460 cells assessed as colocalization with endoplasmic reticulum at 100 uM after 2 hrs by fluorescence microscopy; type: ADME, cell-based; conditions: nci-h460, 2 h
Nucleic Acid [22] = experiment: Binding affinity to calf thymus DNA assessed as intercalation measuring viscosity index at compound to DNA molar ratio of 0.2 at pH 7 by viscometry method; type: nucleic-acid assay; conditions: Bos taurus

Structure (SMILES) | Activity (HCT-116 [1]) | Activity (HCT-116 [2]) | Activity (HCT-116 [3]) | Activity (HCT-116 [5]) | Activity (HCT-116 [7]) | Activity (HCT-116 [8]) | Activity (HCT-116 [9]) | IC50 (MOLT-4; molt-4) | Activity (HCT-116 [10]) | log Ks (Nucleic Acid [15]) | IC50 (NCI-H460 [4]; Homo sapiens, NCI-H460, 72 h) | IC50 (HCT-116 [6]; Homo sapiens, HCT-116, 72 h) | IC50 (SW-620; Homo sapiens, SW-620, 72 h) | IC50 (MOLT-4; Homo sapiens, MOLT-4, 72 h) | IC50 (MCF7) | other results
N#Cc1cc2cc(N)ccc2n2c1nc1ccccc12 [listing 1 of 2 here] | 6% | 3% | 62% | 25% | 20% | 47% | 28% | 6000 nM | 18% |  |  |  |  |  |  | IC50 (NCI-H460 [4]; nci-h460): 3000 nM; IC50 (HCT-116 [6]; hct-116): 4 µM; IC50 (SW-620; sw-620): 4 µM; solubility [11]: Insoluble
N#Cc1cc2cc(N)ccc2n2c1nc1ccccc12 [listing 2 of 2 here] |  |  |  |  |  |  |  |  |  | 5.5 |  |  |  |  |  | ΔTm (Nucleic Acid [12]): 0.9 °C; ΔTm (Nucleic Acid [13]): 0.2 °C; log Ks (Nucleic Acid [14]): 5.1; Activity (Nucleic Acid [16]): Active; ΔTm (Nucleic Acid [17]): 1.9 °C
O=[N+]([O-])c1ccc2c(ccc3nc4ccccc4n32)c1 |  |  |  |  |  |  |  |  |  |  | 8000 nM | 6 µM | 6 µM | 3000 nM | 4 µM | 
Cl.N#Cc1cc2cc(N)ccc2n2c1nc1ccccc12 | 4% | 4% | 55% | 31% | 20% | 45% | 24% | 2000 nM | 25% |  | 2000 nM | 3 µM | 6 µM |  | 4 µM | Drug uptake [18]: Not Active; Drug uptake [19]: Active; Drug uptake [20]: Active; Drug uptake (NCI-H460 [21]): Active
O=[N+]([O-])c1ccc(Cl)c(/C=C/c2nc3ccccc3[nH]2)c1 |  |  |  |  |  |  |  |  |  |  | > 100000 nM | 4 µM | 28 µM | > 100000 nM | 32 µM | 
CC[n+]1c(-c2ccccc2)c2cc(N)ccc2c2ccc(N)cc21 |  |  |  |  |  |  |  |  |  | 6 |  |  |  |  |  | Activity (Nucleic Acid [22]): Active
